Measured values as given in ChEMBL document CHEMBL4229533, “Design and synthesis of novel 6-hydroxy-4-methoxy-3-methylbenzofuran-7-carboxamide derivatives as potent Mnks inhibitors by fragment-based drug design” (Bioorg Med Chem, 2018).

Experiments:
[1] = molecular target: T1, MAP kinase-interacting serine/threonine-protein kinase 2 (Homo sapiens, UniProt Q9HBH9); assay: Inhibition of MNK2 (unknown origin) at 10 uM using S3 as substrate measured after 60 mins by HTRF assay relative to control
Summary of the method: (§1)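 HTRF Ser/Thr KinEASE format. Mnk1 or Mnk2 enzyme (0.99 ng) incubated with compound for 60 min at room temperature with 1 μM substrate S3, 392 μM ATP, 10 mM MgCl₂ and 1 mM DTT in KinEASE enzymatic buffer. Stopped with SA-XL665 and STK antibody detection reagents; 615/665 nm signal ratio read. Single-concentration values are duplicate means; IC50 taken from inhibition curves.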
Target sequence in this assay (Q9HBH9 whole entry, looked up): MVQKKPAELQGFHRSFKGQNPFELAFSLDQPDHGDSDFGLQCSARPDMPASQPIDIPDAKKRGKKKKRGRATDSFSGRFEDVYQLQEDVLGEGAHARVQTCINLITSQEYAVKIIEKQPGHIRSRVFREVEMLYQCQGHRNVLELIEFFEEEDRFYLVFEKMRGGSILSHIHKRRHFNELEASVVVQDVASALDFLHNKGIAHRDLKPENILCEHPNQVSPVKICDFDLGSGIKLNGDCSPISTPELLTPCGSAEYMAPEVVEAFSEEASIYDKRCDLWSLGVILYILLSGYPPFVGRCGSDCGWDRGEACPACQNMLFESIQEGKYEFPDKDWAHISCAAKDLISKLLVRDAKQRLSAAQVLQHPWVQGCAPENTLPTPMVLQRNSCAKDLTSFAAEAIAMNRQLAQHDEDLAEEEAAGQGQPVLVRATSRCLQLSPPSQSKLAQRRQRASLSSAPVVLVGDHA

[2] = molecular target: T1, MAP kinase-interacting serine/threonine-protein kinase 2; assay: Inhibition of MNK2 (unknown origin) at 1 uM using S3 as substrate measured after 60 mins by HTRF assay relative to control; summary of the method: as §1
Target sequence in this assay (Q9HBH9 whole entry, looked up): as above

MOLM-13 = assay: Antiproliferative activity against human MOLM13 cells after 96 hrs by MTT assay; type: functional, cell-based; details: MOLM-13, 96 h
Summary of the method: (§2)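 Cells seeded at 2,000 per well and grown 24 h at 37 °C in 5% CO₂. Compound added over a concentration range in triplicate wells, then incubated 96 h. MTT (2 mg/mL) added for 4 h, formazan taken up in DMSO, absorbance read at 570 nm. Inhibition calculated against untreated control. IC50 is the concentration giving half inhibition; mean of three independent experiments.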

[3] = molecular target: MAP kinase-interacting serine/threonine-protein kinase 1 (Homo sapiens) (UniProt Q9BUB5); assay: Inhibition of MNK1 (unknown origin) at 10 uM using S3 as substrate measured after 60 mins by HTRF assay relative to control; summary of the method: as §1
[4] = molecular target: MAP kinase-interacting serine/threonine-protein kinase 1 (Homo sapiens) (UniProt Q9BUB5); assay: Inhibition of MNK1 (unknown origin) at 1 uM using S3 as substrate measured after 60 mins by HTRF assay relative to control; summary of the method: as §1
[5] = molecular target: MAP kinase-interacting serine/threonine-protein kinase 1 (Homo sapiens) (UniProt Q9BUB5); assay: Inhibition of MNK1 (unknown origin) at 0.1 uM using S3 as substrate measured after 60 mins by HTRF assay relative to control; summary of the method: as §1
[6] = molecular target: T1, MAP kinase-interacting serine/threonine-protein kinase 2; assay: Inhibition of MNK2 (unknown origin) using S3 as substrate measured after 60 mins by HTRF assay
Target sequence in this assay (Q9HBH9 whole entry): as the sequence (Q9HBH9 whole entry, looked up) above

THP-1 = assay: Antiproliferative activity against human THP1 cells after 96 hrs by MTT assay; type: functional, cell-based; details: THP-1, 96 h; summary of the method: as §2
HCT-116 [7] = assay: Antiproliferative activity against human HCT116 cells after 96 hrs by MTT assay; type: functional, cell-based; details: HCT-116, 96 h; summary of the method: as §2
[8] = molecular target: MAP kinase-interacting serine/threonine-protein kinase 1/2 (Homo sapiens) (UniProt Q9HBH9+Q9BUB5); assay: Inhibition of MNK1/MNK2 in human HCT116 cells assessed as reduction in eIF4E phosphorylation at Ser209 residue after 24 hrs by Western blot analysis; type: cell-based
Summary of the method: (§3)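 HCT-116 cells exposed to compound at several concentrations in 0.5% DMSO, or DMSO alone, for 24 h. Cells were rinsed in ice-cold PBS and lysed in RIPA buffer (pH 8.0), 50 µg protein loaded. Run on 8% or 12% SDS-PAGE, transferred to nitrocellulose and checked for loading by Ponceau S. Blocked in 5% milk, probed overnight at 4°C for eIF4E, p-eIF4E and GAPDH, detected by ECL.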

HCT-116 [9] = assay: Effect on eIF4E levels in human HCT116 cells at 1 to 4 times IC50 after 24 hrs by Western blot analysis; type: ADME, cell-based; details: hct-116, 24 h; summary of the method: as §3

Chain of MAP kinase-interacting serine/threonine-protein kinase 1 (Homo sapiens) (Q9BUB5 whole entry, looked up): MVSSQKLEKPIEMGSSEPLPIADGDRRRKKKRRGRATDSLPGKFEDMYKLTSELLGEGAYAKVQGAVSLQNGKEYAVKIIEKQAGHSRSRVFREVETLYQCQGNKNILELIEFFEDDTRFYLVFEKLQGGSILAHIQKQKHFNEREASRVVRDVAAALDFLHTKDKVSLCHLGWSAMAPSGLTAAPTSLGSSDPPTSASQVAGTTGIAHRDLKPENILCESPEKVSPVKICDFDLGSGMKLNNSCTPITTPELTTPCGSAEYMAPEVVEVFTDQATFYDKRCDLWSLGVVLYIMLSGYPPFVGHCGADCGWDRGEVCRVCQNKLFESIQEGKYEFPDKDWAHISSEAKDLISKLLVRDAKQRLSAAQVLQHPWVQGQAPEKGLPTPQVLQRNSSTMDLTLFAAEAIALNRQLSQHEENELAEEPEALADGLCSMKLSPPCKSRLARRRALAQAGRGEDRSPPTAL

SMILES	inhibition [1] [%]	inhibition [2] [%]	also measured
COc1cc(O)c(C(N)=O)c2oc(C(=O)NC3CCN(Cc4ccc(F)cc4)CC3)c(C)c12	15	8	–
COc1cc(O)c(C(N)=O)c2oc(C(=O)NCCN(C)C)c(C)c12	24	19	–
COc1cc(O)c(C(N)=O)c2oc(C(=O)NC3CCN(Cc4ccc(C(F)(F)F)cc4)CC3)c(C)c12	43	24	–
COc1ccc2c(C)c(C(=O)NC3CCN(Cc4cccc(C(F)(F)F)c4)CC3)oc2c1	27	0	–
COc1cc(O)c(C(N)=O)c2oc(C(=O)NC3CCN(Cc4cccc(C(F)(F)F)c4)CC3)c(C)c12	90	85	IC50 (MOLM-13): 3.15 µM; inhibition [3]: 59%; inhibition [4]: 41%; inhibition [5]: 20%; IC50 [6]: 0.273 µM; IC50 (THP-1): 6.3 µM; IC50 (HCT-116 [7]): 2.77 µM; inhibition [8]: Dose-dependent effect; Activity (HCT-116 [9]): Non-Toxic
COc1cc(O)c(C(N)=O)c2oc(C(=O)NC3CCN(Cc4cc(Cl)ncn4)CC3)c(C)c12	11	0	–
Cc1c(C(=O)NC2CCN(Cc3cccc(C(F)(F)F)c3)CC2)oc2cc(O)ccc12	28	0	–
COc1cc(O)c(C(N)=O)c2oc(C(=O)NCC3CCN(Cc4ccc(F)cc4)CC3)c(C)c12	41	32	–
COc1cc(O)c(C(N)=O)c2oc(C(=O)NCC3CCN(Cc4cccc(C(F)(F)F)c4)CC3)c(C)c12	49	23	–
COc1cc(O)c(C(N)=O)c2oc(C(=O)Nc3ccc(F)c(C(F)(F)F)c3)c(C)c12	35	18	–
CCN1CCN(C(=O)c2oc3c(C(N)=O)c(O)cc(OC)c3c2C)CC1	79	36	IC50 (MOLM-13): 13.5 µM; inhibition [3]: 30%; inhibition [4]: 7%; inhibition [5]: 3%; IC50 [6]: 1.16 µM; IC50 (THP-1): 18.8 µM; IC50 (HCT-116 [7]): 15.7 µM
COc1cc(O)c(C(N)=O)c2oc(C(=O)NC3CCN(Cc4cccc(Cl)c4Cl)CC3)c(C)c12	21	18	–
COc1cc(O)c(C(N)=O)c2oc(C(=O)N3CCN(c4cccc(C(F)(F)F)c4)CC3)c(C)c12	61	28	–
CNC(=O)c1oc2c(C(N)=O)c(O)cc(OC)c2c1C	73	66	inhibition [3]: 39%; inhibition [4]: 26%; inhibition [5]: 11%; IC50 [6]: 1.45 µM; IC50 (THP-1): > 50 µM
COc1cc(O)c(C(N)=O)c2occ(C)c12	77	43	IC50 (MOLM-13): 24.8 µM; inhibition [3]: 39%; inhibition [4]: 49%; inhibition [5]: 34%; IC50 [6]: 0.749 µM; IC50 (THP-1): 32.4 µM; IC50 (HCT-116 [7]): 26.1 µM
COc1cc(O)c(C(N)=O)c2oc(C(=O)N(C)C)c(C)c12	45	24	–
COc1cc(O)c(C(N)=O)c2oc(C(=O)NC3CCCC3)c(C)c12	22	6	–
COc1cc(O)c(C(N)=O)c2oc(C(=O)NC3CCCCC3)c(C)c12	28	20	–
COc1cc(O)c(C(N)=O)c2oc(C(=O)N3CCN(c4ccccc4)CC3)c(C)c12	15	8	–
COc1cc(O)c(C(N)=O)c2oc(C(=O)NC3CCN(C(=O)c4ccc(C(F)(F)F)cc4)CC3)c(C)c12	29	26	–
COc1cc(O)c(C(N)=O)c2oc(C(=O)NCC3CCN(Cc4ccc(Cl)c(Cl)c4)CC3)c(C)c12	38	21	–

SMILES	inhibition [1] [%]	inhibition [2] [%]	also measured
COc1cc(O)c(C(N)=O)c2oc(C(=O)NC3CCN(Cc4ccc(Cl)cc4Cl)CC3)c(C)c12	0	0	–
COc1cc(O)c(C(N)=O)c2oc(C(=O)NCc3ccccc3)c(C)c12	28	24	–
COc1cc(O)c(C(N)=O)c2oc(C(=O)NC3CCN(Cc4c(Cl)cccc4Cl)CC3)c(C)c12	27	1	–
COc1cc(O)c(C(N)=O)c2oc(C(=O)Nc3ccc(C)c(C(F)(F)F)c3)c(C)c12	57	75	inhibition [3]: 23%; inhibition [4]: 23%; inhibition [5]: 12%; IC50 [6]: 3.55 µM; IC50 (THP-1): > 50 µM
COc1cc(O)c(C(N)=O)c2oc(C(=O)N3CCOCC3)c(C)c12	24	12	–
COc1cc(OC)c2c(C)c(C(=O)NC3CCN(Cc4cccc(C(F)(F)F)c4)CC3)oc2c1	35	6	–
COc1cc(O)c(C(N)=O)c2oc(C(=O)NC3CCN(Cc4ccccc4F)CC3)c(C)c12	31	29	–
COc1cc(O)c(C(N)=O)c2oc(C(=O)NC3CCN(Cc4ccc(C)cc4)CC3)c(C)c12	40	27	–
COc1cc(O)c(C(N)=O)c2oc(C(=O)NCC3CCN(C(=O)c4ccc(F)cc4)CC3)c(C)c12	23	16	–
COc1cc(O)c(C(N)=O)c2oc(C(=O)NC3CCN(Cc4ccncc4)CC3)c(C)c12	32	15	–
COc1cc(O)c(C(N)=O)c2oc(C(=O)Nc3ccccc3)c(C)c12	0	0	–
CCOC(=O)c1oc2c(C(N)=O)c(O)cc(OC)c2c1C	41	21	–
Nc1ncnc2[nH]nc(Nc3ccc(F)cc3)c12	–	–	IC50 (MOLM-13): 8.24 µM; IC50 (THP-1): 11.7 µM; IC50 (HCT-116 [7]): 10.2 µM
COc1cc(O)c(C(N)=O)c2oc(C(=O)NCc3cccc(F)c3)c(C)c12	23	11	–
COc1cc(O)c(C(N)=O)c2oc(C(=O)N(C)Cc3ccccc3)c(C)c12	0	0	–
Cc1c(C(=O)NC2CCN(Cc3cccc(C(F)(F)F)c3)CC2)oc2c(C(N)=O)c(O)cc(O)c12	34	1	–
COc1cc(O)c(C(N)=O)c2oc(C(=O)N3CCCCC3)c(C)c12	23	19	–
COc1cc(OC)c2c(C)c(C(=O)NC3CCN(Cc4cccc(C(F)(F)F)c4)CC3)oc2c1C(N)=O	29	2	–
COc1cc(O)c(C(N)=O)c2oc(C(=O)N3CCN(c4ccc(F)cc4)CC3)c(C)c12	10	5	–
COc1cc(O)c(C(N)=O)c2oc(C(=O)NC3CCN(Cc4ccc(Cl)cc4)CC3)c(C)c12	45	29	–
